ChEMBL document CHEMBL1140891, “Design, synthesis and biological evaluation of novel stilbene-based antitumor agents” (Bioorg Med Chem, 2009)
Activity calls are given as the source filed them. No cut-off for these calls is given here.

Tests used:
MDA-MB-231 = assay: Cytotoxicity against human MDA-MB-231 cells after 48 hrs by alamar blue assay; format: functional, cell-based; conditions: MDA-MB-231, 48 h
How it was run: (§1)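 MDA-MB231, MiaPaCa2 and SNU423 cells (ATCC) were grown in DMEM, and UCI-101 cells in IMDM. Both media had 10% FBS plus penicillin/streptomycin/glutamine, under 5% CO2. Cells were treated for 48 h at seven concentrations from 0 to 3.0. Alamar Blue was added at 1/10 volume and OD was read at 570 and 600 nm. % growth inhibition versus untreated cells used extinction-coefficient formula; IC50 from three experiments.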

MIA PaCa-2 = assay: Cytotoxicity against human MIAPaCa2 cells after 48 hrs by alamar blue assay; format: functional, cell-based; conditions: MIA PaCa-2, 48 h; how it was run: as §1
SNU-423 = assay: Cytotoxicity against human SNU423 cells after 48 hrs by alamar blue assay; format: functional, cell-based; conditions: SNU-423, 48 h; how it was run: as §1
[1] = Cytotoxicity against human UCI101 cells after 48 hrs by alamar blue assay; format: functional, cell-based; conditions: UCI101, 48 h; how it was run: as §1
[2] = Solubility in water; format: physicochemical
HL-60 = assay: Induction of apoptosis in human HL60 cells by flow cytometry; format: functional, cell-based
[3] = Inhibition of tubulin without microtubule associated protein polymerization at 5 uM after 60 mins

| SMILES | IC50 (MDA-MB-231) [nM] | IC50 (MIA PaCa-2) [nM] | IC50 (SNU-423) [nM] | IC50 [1] [nM] | solubility [2] [µg/mL] | IC50 (HL-60) [nM] | Activity [3] |
| --- | --- | --- | --- | --- | --- | --- | --- |
| CC[C@]1(O)C[C@H]2CN(CCc3c([nH]c4ccccc34)[C@@](C(=O)OC)(c3cc4c(cc3OC)N(C=O)[C@H]3[C@@](O)(C(=O)OC)[C@H](OC(C)=O)[C@]5(CC)C=CCN6CC[C@]43[C@@H]65)C2)C1 [VINCRISTINE] | 15 | 15 | 10 | 20 |  |  |  |
| C=CCOc1cc(/C=C\c2ccc(OC)c(N)c2)cc(OC)c1 |  |  |  | 200 |  |  |  |
| COc1ccc(/C=C\c2cc(OC)c(OC)c(OC)c2)cc1O [COMBRETASTATIN A4] | 4 | 8 | 6 | 2 |  |  |  |
| COc1cc(/C=C\c2ccc(OC)c(N)c2)cc(OC)c1.O=C(O)C(=O)O |  |  |  |  | < 1000 |  |  |
| COc1cc(/C=C\c2ccc(OC)c(N)c2)cc(OCC(=O)O)c1 |  |  |  | > 10000 |  |  |  |
| COc1cc(/C=C\c2ccc3ccn(C)c3c2)cc(OC)c1 |  |  |  | 220 |  |  |  |
| COc1cc(/C=C\c2ccc(OC)c(NC(=O)OCCN3CCOCC3)c2)cc(OC)c1.O=C(O)C(=O)O |  |  |  |  | 5900 |  |  |
| COc1cc(/C=C\c2ccc(OC)c(NC(=O)OCCN3CCOCC3)c2)cc(OC)c1 [listing 1 of 2 here] |  |  |  |  | < 1000 |  |  |
| COc1ccc(/C=C\c2ccc3c(ccn3C)c2)cc1N |  |  |  | 200 | < 1000 |  |  |
| COc1cc(/C=C\c2ccc(OC)c(NC(=O)NCCN3CCOCC3)c2)cc(OC)c1 |  |  |  | > 10000 |  |  |  |
| COc1cc(/C=C\c2ccc(OC)c(N)c2)cc(OC)c1.Cl | 30 | 40 | 30 | 30 | 6000 | 30 |  |
| COc1cc(/C=C\c2ccc(OC)c(N)c2)cc(OC(C)C)c1 |  |  |  | 100 |  |  |  |
| COc1cc(O)cc(/C=C\c2ccc(OC)c(N)c2)c1 | 800 | 700 | 2000 | 800 |  |  | Active |
| COc1ccc(/C=C\c2ccc3[nH]ccc3c2)cc1N |  |  |  | 5000 |  |  |  |
| COc1cc2c(c(OC)c1OC)-c1ccc(OC)c(=O)cc1[C@@H](NC(C)=O)CC2 [COLCHICINE] | 20 | 25 | 25 | 30 |  |  | Active |
| COc1cc(/C=C\c2ccc(OC)c(NC(=O)OCCN3CCOCC3)c2)cc(OC)c1 [listing 2 of 2 here] |  |  | 5000 | 5000 |  |  |  |
| COc1cc(/C=C\c2ccc(OC)c(NC(=O)OCCOCCOCCO)c2)cc(OC)c1 |  |  |  | > 10000 |  |  |  |
| CCOc1cc(/C=C\c2ccc(OC)c(N)c2)cc(OC)c1 |  |  |  | 80 |  |  | Active |
| COc1cc(/C=C\c2ccc(OC)c(N)c2)cc(OC)c1 [listing 1 of 2 here] |  |  |  |  |  |  | Active |
| COc1cc(/C=C\c2ccc(OC)c(O)c2)cc(OC)c1 |  |  | 15 | 30 |  | 30 |  |
| COc1cc(/C=C\c2ccc3[nH]ccc3c2)cc(OC)c1 | 250 | 200 | 700 | 250 |  |  |  |
| COc1cc(/C=C\c2ccc(OC)c(N)c2)cc(OC)c1 [listing 2 of 2 here] |  |  |  |  | < 1000 |  |  |
| COc1cc(/C=C\c2ccc3c(ccn3C)c2)cc(OC)c1 | 80 | 80 | 30 | 40 | < 1000 |  |  |
| COc1cc(/C=C\c2ccc(OC)c(N)c2)cc(OCCO)c1 | 80 | 180 | 200 | 150 |  |  |  |
| COc1cc(/C=C\c2ccc3[nH]cnc3c2)cc(OC)c1 | 800 | 800 | 1000 | 260 |  |  |  |
| COc1cc(/C=C\c2ccc3cc[nH]c3c2)cc(OC)c1 | 250 | 200 | 700 | 250 |  |  |  |
